This passage reports cytotoxicity results from ChEMBL document CHEMBL4513216, “Probing the Open Global Health Chemical Diversity Library for Multistage-Active Starting Points for Next-Generation Antimalarials” (ACS Infect Dis, 2020).

Each structure is given as a SMILES string.

This series is described as follows: Toxicity liver stage against HepG2, at 10uM. In kind it is cell-based. Particulars: human, HepG2-A16-CD81EGFP cells; read-out: INHIBITION
On the set-up: test concentration 10 uM, cell line HepG2-A16-CD81EGFP. A digest of the protocol:
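Uninfected HepG2-A16-CD81EGFP cells, 3 × 10^3 per well, 1536-well, plated on prespotted compound at 10 μM final, parasite-free screening media added to match infected plates; puromycin 10 μM positive, DMSO 0.5% negative; run in parallel with 48 h PbLuc assay at 37 °C, 5% CO2; viability by CellTiter-Glo luminescence, normalized to controls.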
In the case of `O=C1CN(c2ccc(CNC(=O)Nc3nnc(C4CC4)s3)cc2)CCN1`, the cytotoxicity at 10 µM was -3.73%.
Then `OC(c1ccccc1)C1CCN(Cc2csc(-c3ncccn3)n2)CC1` (stereo unspecified), with -3.87%; and `O=C(NC[C@H]1OC[C@@H](NC2CCC(F)(F)CC2)[C@@H]1O)c1ccccc1`, with -4.1%.
The value for `O=S1(=O)CCC(S(=O)(=O)c2cccc(S(=O)(=O)N3CCOCC3)c2)C1` (stereo unspecified) was 3.42%; that for `O=C(c1ccc2[nH]ccc2c1)N1CCCSCC1CN1CCCC1` (stereo unspecified) was 9.4%; that for `O=C(NC1CC1)[C@H]1COC[C@H]2CN(c3ncc(F)cn3)C[C@H]21` was -0.664%.
Consider `CCn1cc2c(n1)C(COC)CN(Cc1ccoc1)C2` (stereo unspecified), for which the cytotoxicity at 10 µM stood at 7.89%.
The value for `O=C(c1ccco1)N1CCCC2(CCN(CCN3CCCC3)C2=O)C1` (stereo unspecified) was -4.73%; that for `Cc1nccn1-c1nccnc1C1CCCN(C2CCCC2)C1` (stereo unspecified) was -0.55%; that for `Cc1nc(CC(=O)N2CCc3nc(-c4cnccn4)nc(O)c3C2)cs1` was 16.2%.
Take `Cc1cccnc1C(Cc1ccsc1)NC(=O)Cn1cccnc1=O` (stereo unspecified): the cytotoxicity at 10 µM came out at 3.08%.
The value for `CC(=O)N1CC2(CCCCN2Cc2ccc(Cl)cc2)Cc2ccccc21` (stereo unspecified) was 14.5%.
In the case of `FC(F)Oc1ccccc1CNCc1cc(Br)c2c(c1)OCO2`, the cytotoxicity at 10 µM turned out to be 10.7%.
The value for `Cc1ccc(C(=O)NCC(C)Cn2cccn2)c(=O)[nH]1` (stereo unspecified) was 3.14%; that for `COCCCN(C)c1cc(C(F)(F)F)nc(-c2cccnc2)n1` was -4.83%; that for `O=C1OCCC1N1CCN(c2ccccn2)CC1` (stereo unspecified) was 7.37%.
`Cn1cc(CCNC(=O)c2cc3ccccc3nc2N2CCCC2)cn1`: the cytotoxicity at 10 µM was -1.29%.
The value for `COc1ccc2c(c1)NC(=O)C2OC(=O)Cc1ccccc1C` (stereo unspecified) was 45.2%; that for `Cc1cc(NC(=O)C(C)NCCn2cccn2)no1` (stereo unspecified) was 10.6%; that for `O=S(=O)(c1cc2ccccc2o1)N1CCCC1` was 20.2%.
In the case of `N#Cc1c(Cl)nsc1NCc1ccc(N2CCSCC2)cc1`, the cytotoxicity at 10 µM came to 1.24%.
Then `Cc1noc(C)c1CNc1cccc(C(=O)N(C)c2ccccc2)c1`, with 17.5%; and `CCN1CCN(C(C)CNC(=O)Nc2nc3ccccc3s2)CC1` (stereo unspecified), with -2.32%; and `O=C(c1ccc(F)c(Br)c1)N1CCCN2CCCC2C1` (stereo unspecified), with -0.746%.
Then `CNS(=O)(=O)c1cccc(C(C)NCc2ccc(F)c(F)c2)c1` (stereo unspecified), with 16.2%; and `CCCC(NC(=O)c1cc(C)c(F)cc1F)c1nnn[nH]1` (stereo unspecified), with -2.59%; and `Cc1ccc(C(=O)NCCNCC2CNc3ccnn3C2)cc1F` (stereo unspecified), with -1.62%.
Take `O=C(CCc1ccsc1)NC1CCN(c2cccc(F)c2)CC1`: the cytotoxicity at 10 µM is -3.89%.
`CNc1cc(N2CCCC2CNCc2ccco2)ncn1` (stereo unspecified): the cytotoxicity at 10 µM is -10.4%.
The value for `Cn1cc(NC(=O)CCc2ccsc2)ccc1=O` was -2.9%; that for `Cc1nc(CCNC(Cc2ccncc2)C(F)(F)F)cs1` (stereo unspecified) was -1.48%; that for `CN1CCN(c2ccc(F)cc2C(N)=O)CC1` was 6.11%.
The value for `Cc1nnc(C(C)N(C)Cc2c(C)nn(-c3ccccc3C)c2C)o1` (stereo unspecified) was -1.07%; that for `CC(NCc1cnc(C2CCC2)s1)c1ccc(-n2cccn2)cc1` (stereo unspecified) was 7.67%.
In the case of `COc1ncc(Cl)c(NCc2ccc(C(=O)N(C)C)cc2)n1`, the cytotoxicity at 10 µM stood at 9.95%.
The value for `Cn1c(=O)oc2cc(Nc3ncc(C#N)cc3Cl)ccc21` was 4.93%.
For the compound `CN1CC(Nc2ccc(Br)cc2C#N)CCC1=O` (stereo unspecified), the cytotoxicity at 10 µM was determined as 8.25%.
Then `CCc1ccc(C(=O)O)cc1S(=O)(=O)N(C)c1cccc(C)c1`, with -8.2%; and `N#Cc1cccc(OCC(=O)N(Cc2ccncc2)C2CC2)c1`, with -44.2%.
Then `OCc1cc2ccccc2nc1NCC1CC1`, with -46.2%.
The value for `CCSCc1cccc(NC(=O)N(C)Cc2ncnn2C)c1` was -0.477%; that for `Cc1cnc(CCN(C)C(=O)c2cccc(C)c2O)s1` was -2.48%.
As for `CN(CCS(=O)(=O)c1cc(Cl)ccc1Cl)CC(=O)Nc1cccc(F)c1`, the cytotoxicity at 10 µM turned out to be 13.9%.
The value for `Cn1cc(C(=O)OCC(N)=O)c(-c2ccc(F)cc2F)n1` was -7.85%; that for `CN(C)S(=O)(=O)N1CCC2(COCc3cnc(-c4cccnc4)nc32)C1` (stereo unspecified) was -115%; that for `CN(C)C(=O)N1CCc2c(COCC3CC3)cncc2C1` was -68.2%.
`CN(C)C(=O)CC1CC2(CCNCC2)c2cc(F)ccc21` (stereo unspecified): the cytotoxicity at 10 µM stood at 6.54%.
The value for `COCCn1c2c(ccc1=O)CC(NS(C)(=O)=O)CC2` (stereo unspecified) was 8.8%.
On to `COc1ccccc1Nc1nc2c(s1)C(=O)CN(C(=O)CC(C)C)C2`, for which the cytotoxicity at 10 µM is 61.2%.
The value for `COc1cccc(C(=O)C2CCCN(c3cc(C#N)ccn3)C2)c1` (stereo unspecified) was 1.85%; that for `Cn1ccnc1C1CCN(S(=O)(=O)c2ccc3oc(=O)[nH]c3c2)CC1` was 1.93%; that for `CN(CC(=O)N1CC(C)(C)[C@@](C)(O)C1)Cc1ccncc1` was -49.4%.
The value for `O=C(NCC1CCCN(C(=O)NCCc2ccccc2)C1)c1ccco1` (stereo unspecified) was -4.66%.
Regarding `CSc1ccc(CN(C(=O)c2cc(=O)[nH]c(=O)[nH]2)C2CC2)cc1`, the cytotoxicity at 10 µM is -44.8%.
Then `CN(C(=O)CC1=CCCCC1)C1CCCN(CCc2ccccc2)C1` (stereo unspecified), with 7.23%.
Then `Cc1ncsc1CCC(=O)N1CCn2cccc2C1c1cccnc1` (stereo unspecified), with -9.57%; and `CNc1nc(C(=O)N2CCCC(CO)(CCCOC)C2)cs1` (stereo unspecified), with 7.43%; and `COCCN1CCC(C(=O)N(C)CCOc2ccc(C)cc2Cl)C1` (stereo unspecified), with 13.4%.
Then `CCCn1ncc(C(=O)NC2CCN(C3CCOCC3)CC2)c1C`, with 5.66%; and `CC(=O)NC1CCN(c2nc(N(C)C)nc3c2CCN(C(C)=O)C3)CC1`, with 0.541%; and `CN(Cc1ccncn1)c1nccc(CCC(F)(F)F)n1`, with 11.2%.
Take `CCN(C)C[C@@H]1CN(S(=O)(=O)c2ccc(C#N)cc2)C[C@@H]1CO`: the cytotoxicity at 10 µM came out at 13.5%.
For `CCc1ncc(C(=O)N(C)Cc2cc(-c3ccncc3)no2)cn1`, the cytotoxicity at 10 µM was -13.2%.
Then `CCn1nc(C)cc1S(=O)(=O)N1CCC2(CCCN(C(C)C)C2=O)C1` (stereo unspecified), with -16.3%.
Turning to `CCCc1nc(N(C)Cc2cnc(NC)nc2)c2cnn(C)c2n1`, the cytotoxicity at 10 µM is 3.42%.
Then `Cc1cc(C)n2ncc(CN3CCC(n4cc(CCO)nn4)CC3)c2n1`, with 6.59%; and `Cc1c(NC(=O)c2ncn[nH]2)cccc1C(=O)NC(C)(C)C`, with -8.93%; and `CN1CC(c2n[nH]c(=O)n2-c2cccc(Cl)c2)CC1=O` (stereo unspecified), with 3.24%.
Then `Cc1cc(C(=O)NC(C)c2nnn[nH]2)c2cccc(C)c2n1` (stereo unspecified), with -16.4%; and `Cc1ccccc1[C@@H]1CN(Cc2ccc(C(F)(F)F)nc2)C[C@H]1C(=O)O`, with 5.33%; and `CC(C)(O)C1CCN(C(=O)Nc2nc(-c3ccccc3)ns2)CC1`, with 5.68%.
Consider `OCCN1CCN(Cc2coc(-c3ccccc3)n2)CC1`, for which the cytotoxicity at 10 µM was -5.03%.
Turning to `O=C(NCc1nn(-c2ccccc2)c2c1CCC2)C1CC1`, the cytotoxicity at 10 µM was -8.36%.
In the case of `CCn1cnnc1CNC(=O)N(C)Cc1ccc2c(c1)OCO2`, the cytotoxicity at 10 µM was -5.83%.
For `COCc1nc(C(=O)N2CCCC(n3ccnc3)C2)cs1` (stereo unspecified), the cytotoxicity at 10 µM is -2.12%.
For `Cc1noc(C)c1CN1CCN(C(C)c2nc(C3CC3)no2)CC1` (stereo unspecified), the cytotoxicity at 10 µM was -16.5%.
The value for `Cc1nc(C)n(CC2CCCN2Cc2nc(N)c3ccccc3n2)n1` (stereo unspecified) was -0.192%; that for `CN(Cc1cn2ccccc2c1C#N)C1CCCN(c2cccnn2)C1` (stereo unspecified) was -11.9%.
In the case of `Cn1ccnc1CN1CCCCC1Cn1cccn1` (stereo unspecified), the cytotoxicity at 10 µM is 5.94%.
Turning to `COc1ccc(CN(C)[C@@H]2COC[C@H]2c2ccc(F)cc2)c(OC)c1`, the cytotoxicity at 10 µM stood at 8.54%.
As to `Cc1ccc(CN2CCc3c(nnn3C)C2COCc2ccccc2)s1` (stereo unspecified), the cytotoxicity at 10 µM was -110%.
For `Cc1ccc(N2CCC3(CC2)CCN(C2CCOCC2)CC3)nn1`, the cytotoxicity at 10 µM was found to be 5.5%.
The value for `CC(C)N1CCC2(CC1)CC(CC(N)=O)c1ccc(F)cc12` (stereo unspecified) was 12.8%; that for `Cc1ncsc1CN1CCn2c(COc3cccnc3)cnc2C1C` (stereo unspecified) was 9.16%; that for `c1cc(CN2C[C@@H]3OCCN(CC4CC4)[C@@H]3C2)n[nH]1` was -109%.
Then `CS(=O)(=O)N1CCC2(CC1)CC(NCC1CC1)c1ccccc12` (stereo unspecified), with -111%; and `CN(Cc1ccncc1)C1CC2(CCN(c3ncccn3)CC2)C1`, with 13.1%; and `CCN1c2ccc(-c3cncn3CC(=O)NC(C)(C)C)cc2CC1C` (stereo unspecified), with -0.579%.
For the compound `O=C(c1cccc(F)c1)N1CC[C@H]2[C@H]1CCN2CC1CCOCC1`, the cytotoxicity at 10 µM is -75.4%.
The value for `COc1cccc(C(=O)N2CCc3nc(C4CCCN4)ncc3C2)c1` (stereo unspecified) was -7.28%.
The value for `O=C(NCCc1ccccn1)[C@@H]1CC[C@@H]2[C@@H](CCN2Cc2ccoc2)O1` was 8.21%; that for `CN(C)Cc1cncc2c1CCN(Cc1cnn(C)c1)C2` was 4.13%.
Then `CN1CC2(CCN(S(=O)(=O)C3CC3)CC2)c2ccccc21`, with -4.35%.
In the case of `CCN1C[C@H]2[C@@H](C1)N(S(=O)(=O)c1cccnc1)CC[C@H]2OC`, the cytotoxicity at 10 µM is -1.78%.
Then `Cn1cnc2c1C(COCC1CC1)CN(C(=O)c1cscn1)C2` (stereo unspecified), with 0.922%; and `NC1CC(C(F)(F)F)=NC=C1c1ccc(Cl)cc1` (stereo unspecified), with 50.2%.
